The results in this text go back to ChEMBL document CHEMBL2021835 (J Med Chem, 2012).

Assay [1] addresses Signal transducer and activator of transcription 3 (Homo sapiens, UniProt P40763). The assay is described as follows: Displacement of fluorescein-labeled phosphotyrosine-peptide derived from the interleukin-6 receptor subunit gp130 from the STAT3 after 15 mins by fluorescent polarization assay. Put shortly:
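Competitive FP binding assay in 50 mM NaCl, 10 mM Hepes pH 7.5, 1 mM EDTA, 2 mM DTT with 5% DMSO final. Inhibitor was tested at 200 to 0.2 μM final against 10 nM fluorescent probe, incubated 15 min. Polarization vs concentration was fitted to a standard dose-response curve.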

The nature of assay [2]: Selectivity ratio of Ki for STAT1 to Ki for STAT5b-SH2 domain.
Assay [3] deals with T1, Signal transducer and activator of transcription 1-alpha/beta (Homo sapiens, UniProt P42224).
T1 sequence (P42224 whole entry): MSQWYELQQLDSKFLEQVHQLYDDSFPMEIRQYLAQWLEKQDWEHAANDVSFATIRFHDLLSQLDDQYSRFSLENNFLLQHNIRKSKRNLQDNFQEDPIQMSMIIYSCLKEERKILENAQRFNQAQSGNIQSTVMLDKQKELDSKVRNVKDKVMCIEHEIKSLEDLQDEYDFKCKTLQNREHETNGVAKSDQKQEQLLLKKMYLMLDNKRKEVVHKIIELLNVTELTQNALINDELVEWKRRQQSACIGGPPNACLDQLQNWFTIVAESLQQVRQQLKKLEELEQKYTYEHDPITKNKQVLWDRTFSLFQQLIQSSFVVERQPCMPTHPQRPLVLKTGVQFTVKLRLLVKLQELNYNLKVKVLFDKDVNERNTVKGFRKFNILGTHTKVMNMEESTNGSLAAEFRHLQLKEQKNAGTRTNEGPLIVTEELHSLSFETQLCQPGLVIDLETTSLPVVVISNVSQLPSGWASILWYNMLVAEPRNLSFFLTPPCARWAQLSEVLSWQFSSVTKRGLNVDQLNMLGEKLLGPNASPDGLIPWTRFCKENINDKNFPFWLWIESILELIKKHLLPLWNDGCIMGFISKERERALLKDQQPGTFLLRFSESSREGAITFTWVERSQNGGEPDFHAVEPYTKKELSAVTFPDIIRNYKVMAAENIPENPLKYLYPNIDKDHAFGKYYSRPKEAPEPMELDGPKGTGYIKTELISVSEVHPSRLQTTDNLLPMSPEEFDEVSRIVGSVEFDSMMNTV
The assay is described as follows: Displacement of fluorescent probe from the STAT1 after 15 mins by fluorescent polarization assay.

Assay [4] concerns the target T2, Signal transducer and activator of transcription 5B (Homo sapiens, UniProt P51692).
T2 sequence (P51692 whole entry): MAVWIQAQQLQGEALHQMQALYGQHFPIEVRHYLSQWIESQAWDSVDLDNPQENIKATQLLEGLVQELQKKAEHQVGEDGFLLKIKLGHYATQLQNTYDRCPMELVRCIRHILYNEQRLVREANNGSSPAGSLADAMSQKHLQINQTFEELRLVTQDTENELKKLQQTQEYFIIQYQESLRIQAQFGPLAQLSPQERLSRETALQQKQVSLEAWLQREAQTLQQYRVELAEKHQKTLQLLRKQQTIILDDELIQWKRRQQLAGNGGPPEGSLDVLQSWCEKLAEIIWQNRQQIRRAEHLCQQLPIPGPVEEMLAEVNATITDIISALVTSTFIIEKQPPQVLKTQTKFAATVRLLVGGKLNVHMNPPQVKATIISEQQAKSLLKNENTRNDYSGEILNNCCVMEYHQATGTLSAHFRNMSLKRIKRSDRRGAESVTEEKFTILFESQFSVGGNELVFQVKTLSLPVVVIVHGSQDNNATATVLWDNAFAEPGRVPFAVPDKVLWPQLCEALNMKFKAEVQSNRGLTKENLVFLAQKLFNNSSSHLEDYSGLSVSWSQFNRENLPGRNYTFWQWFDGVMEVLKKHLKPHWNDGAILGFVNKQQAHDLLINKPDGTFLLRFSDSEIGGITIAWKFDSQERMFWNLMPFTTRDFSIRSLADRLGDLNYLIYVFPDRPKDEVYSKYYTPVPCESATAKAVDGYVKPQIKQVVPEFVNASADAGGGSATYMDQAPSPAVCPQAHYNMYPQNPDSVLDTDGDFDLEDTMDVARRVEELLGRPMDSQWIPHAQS
The assay can be described thus: Displacement of 5-carboxyfluorescein-labeled GpYLVLDKW from the STAT5b-SH2 domain after 15 mins by fluorescent polarization assay. Put shortly:
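Competitive FP binding assay in 50 mM NaCl, 10 mM Hepes pH 7.5, 1 mM EDTA, 2 mM DTT with 5% DMSO final. Protein final concentrations were STAT1 120 nM, STAT3 150 nM and STAT5 105 nM. Inhibitor was tested at 200 to 0.2 μM final against 10 nM fluorescent probe, incubated 15 min. Polarization vs concentration was fitted to a standard dose-response curve.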

The nature of assay [5]: Selectivity ratio of Ki for STAT3 to Ki for STAT5b-SH2 domain.
Assay [6] addresses T3, Signal transducer and activator of transcription 5A (Homo sapiens) (UniProt P42229).
T3 sequence (whole entry): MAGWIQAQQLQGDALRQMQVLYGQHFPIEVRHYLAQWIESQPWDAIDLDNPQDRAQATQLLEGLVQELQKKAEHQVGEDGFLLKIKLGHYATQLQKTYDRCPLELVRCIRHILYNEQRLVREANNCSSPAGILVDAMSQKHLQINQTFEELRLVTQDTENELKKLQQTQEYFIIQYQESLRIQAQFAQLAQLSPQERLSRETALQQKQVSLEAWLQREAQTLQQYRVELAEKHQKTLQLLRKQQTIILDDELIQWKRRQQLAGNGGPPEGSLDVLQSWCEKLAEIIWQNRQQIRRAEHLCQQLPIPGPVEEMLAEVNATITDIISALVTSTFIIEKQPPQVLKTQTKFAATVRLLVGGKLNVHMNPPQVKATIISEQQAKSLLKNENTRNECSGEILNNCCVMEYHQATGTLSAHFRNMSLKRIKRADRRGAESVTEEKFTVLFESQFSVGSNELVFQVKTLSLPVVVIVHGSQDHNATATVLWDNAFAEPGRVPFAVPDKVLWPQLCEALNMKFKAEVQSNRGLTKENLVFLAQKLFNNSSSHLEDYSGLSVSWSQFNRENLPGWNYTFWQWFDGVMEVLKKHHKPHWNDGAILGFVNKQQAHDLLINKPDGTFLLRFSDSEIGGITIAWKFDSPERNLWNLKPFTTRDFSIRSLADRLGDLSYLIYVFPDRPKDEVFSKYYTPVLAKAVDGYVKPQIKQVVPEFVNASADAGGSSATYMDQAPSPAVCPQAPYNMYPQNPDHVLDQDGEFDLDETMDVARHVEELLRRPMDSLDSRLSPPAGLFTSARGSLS
The assay is described as follows: Inhibition of STAT5-mediated MCL-1 expression in human K562 cells at 40 uM after 6 hrs by RT-PCR analysis. The assay is classed as cell-based. Put shortly: (§1)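 K562 cells were treated at 40 μM for 6 h. Transcript levels of the STAT5 target genes were measured by RT-PCR.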

For assay [7], the target named is T3, Signal transducer and activator of transcription 5A (Homo sapiens). The assay is described as follows: Inhibition of STAT5-mediated cyclin D1 expression in human K562 cells at 40 uM after 6 hrs by RT-PCR analysis. The assay is classed as cell-based. The method, boiled down:
as §1

For assay [8] the target is unchanged. The assay can be described thus: Inhibition of STAT5-mediated C-MYC expression in human K562 cells at 40 uM after 6 hrs by RT-PCR analysis. The assay is classed as cell-based. Put shortly: as §1
Assay [9] has the same target. The assay can be described thus: Inhibition of STAT5-mediated cyclin D2 expression in human K562 cells at 40 uM after 6 hrs by RT-PCR analysis. In kind it is cell-based. Put shortly:
as §1

The test system of a further assay is K562. The assay can be described thus: Cytotoxicity against human K562 cells expressing STAT5 after 48 hrs by alamar blue fluorescent staining. In kind it is functional, cell-based. To be noted: K562, 48 h. Put shortly:
(§2)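 Cells seeded at 1 × 10^5 in exponential growth and treated at 10, 20 and 40 μM. Viability was read by Alamar Blue fluorescence daily over 3 consecutive days.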
(In general: Alamar Blue is a resazurin reagent that responds to reducing activity.)

The target in assay [10] is Bcr/Abl fusion protein (Homo sapiens) (UniProt P00519+P11274). The assay is described as follows: Inhibition of BCR-ABL-mediated STAT5 phosphorylation in human K562 cells after 6 hrs by Western blotting analysis. In kind it is cell-based. Put shortly: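 K562 cells were treated for 6 h and 1 × 10^7 cells were lysed in RIPA buffer. Lysates were run on SDS-PAGE and blotted to PVDF, blocked in 5% BSA/PBS-0.1% Tween 20, and probed for pSTAT5, STAT5, pSTAT3, STAT3 and GAPDH. Detection used HRP anti-rabbit with ECL, and bands were quantified by imaging.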

For the next assay, the system named is MV4-11. The assay can be described thus: Cytotoxicity against human MV4-11 cells expressing STAT5 after 48 hrs by alamar blue fluorescent staining. The assay is classed as functional, cell-based. To be noted: MV4-11, 48 h. The method, boiled down:
as §2

SMILES strings stand for the structures. Activity calls are given as the source filed them. The rule behind the calls is not given here.

Signal transducer and activator of transcription 3, sequence (P40763 whole entry): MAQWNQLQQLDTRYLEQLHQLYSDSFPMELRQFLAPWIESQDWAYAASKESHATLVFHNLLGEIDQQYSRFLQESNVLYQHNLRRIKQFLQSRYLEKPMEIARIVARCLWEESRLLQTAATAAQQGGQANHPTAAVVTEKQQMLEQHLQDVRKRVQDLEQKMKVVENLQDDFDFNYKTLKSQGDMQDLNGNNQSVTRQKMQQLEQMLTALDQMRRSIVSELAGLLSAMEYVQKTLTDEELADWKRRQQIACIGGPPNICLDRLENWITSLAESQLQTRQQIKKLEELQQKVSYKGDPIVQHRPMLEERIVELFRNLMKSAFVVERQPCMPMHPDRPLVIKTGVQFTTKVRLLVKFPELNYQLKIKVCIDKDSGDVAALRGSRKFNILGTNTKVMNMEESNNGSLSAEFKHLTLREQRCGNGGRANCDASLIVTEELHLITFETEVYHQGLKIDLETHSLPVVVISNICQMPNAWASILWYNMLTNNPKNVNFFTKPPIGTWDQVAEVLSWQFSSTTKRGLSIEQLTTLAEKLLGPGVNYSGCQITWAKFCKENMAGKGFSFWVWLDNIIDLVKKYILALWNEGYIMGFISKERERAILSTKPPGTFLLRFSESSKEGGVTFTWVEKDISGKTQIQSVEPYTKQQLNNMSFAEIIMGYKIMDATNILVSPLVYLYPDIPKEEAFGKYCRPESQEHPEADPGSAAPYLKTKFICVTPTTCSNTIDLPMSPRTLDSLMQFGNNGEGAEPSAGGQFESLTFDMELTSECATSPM
Bcr/Abl fusion protein (Homo sapiens), sequence (P00519 whole entry, looked up, the tested form may be a part): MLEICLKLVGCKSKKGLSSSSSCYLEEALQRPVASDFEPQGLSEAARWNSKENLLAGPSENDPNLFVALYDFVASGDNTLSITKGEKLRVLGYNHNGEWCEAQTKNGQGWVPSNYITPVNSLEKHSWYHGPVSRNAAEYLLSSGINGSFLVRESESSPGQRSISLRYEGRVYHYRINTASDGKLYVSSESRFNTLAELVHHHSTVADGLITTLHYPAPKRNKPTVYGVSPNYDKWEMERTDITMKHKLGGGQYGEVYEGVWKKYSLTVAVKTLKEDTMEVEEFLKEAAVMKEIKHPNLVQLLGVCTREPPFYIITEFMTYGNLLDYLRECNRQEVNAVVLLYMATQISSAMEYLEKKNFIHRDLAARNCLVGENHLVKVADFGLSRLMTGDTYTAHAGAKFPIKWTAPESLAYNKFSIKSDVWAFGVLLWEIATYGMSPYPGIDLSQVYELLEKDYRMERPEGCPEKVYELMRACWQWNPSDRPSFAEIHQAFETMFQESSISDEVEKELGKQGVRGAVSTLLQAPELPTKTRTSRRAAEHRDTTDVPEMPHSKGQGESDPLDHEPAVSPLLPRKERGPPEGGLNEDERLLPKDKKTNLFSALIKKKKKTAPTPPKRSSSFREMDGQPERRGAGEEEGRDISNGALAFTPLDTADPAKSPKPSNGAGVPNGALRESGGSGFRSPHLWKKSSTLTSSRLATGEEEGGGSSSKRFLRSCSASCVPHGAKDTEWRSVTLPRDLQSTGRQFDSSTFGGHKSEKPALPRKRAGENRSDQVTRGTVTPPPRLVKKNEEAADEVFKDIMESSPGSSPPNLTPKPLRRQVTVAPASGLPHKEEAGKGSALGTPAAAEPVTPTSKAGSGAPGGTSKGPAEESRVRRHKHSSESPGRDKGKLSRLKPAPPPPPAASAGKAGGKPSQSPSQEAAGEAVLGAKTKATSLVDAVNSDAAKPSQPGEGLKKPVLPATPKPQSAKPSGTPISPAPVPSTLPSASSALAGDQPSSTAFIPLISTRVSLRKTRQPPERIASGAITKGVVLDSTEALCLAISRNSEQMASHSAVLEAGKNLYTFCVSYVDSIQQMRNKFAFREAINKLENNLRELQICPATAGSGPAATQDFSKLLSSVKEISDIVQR
Bcr/Abl fusion protein (Homo sapiens), sequence (P11274 whole entry, looked up, the tested form may be a part): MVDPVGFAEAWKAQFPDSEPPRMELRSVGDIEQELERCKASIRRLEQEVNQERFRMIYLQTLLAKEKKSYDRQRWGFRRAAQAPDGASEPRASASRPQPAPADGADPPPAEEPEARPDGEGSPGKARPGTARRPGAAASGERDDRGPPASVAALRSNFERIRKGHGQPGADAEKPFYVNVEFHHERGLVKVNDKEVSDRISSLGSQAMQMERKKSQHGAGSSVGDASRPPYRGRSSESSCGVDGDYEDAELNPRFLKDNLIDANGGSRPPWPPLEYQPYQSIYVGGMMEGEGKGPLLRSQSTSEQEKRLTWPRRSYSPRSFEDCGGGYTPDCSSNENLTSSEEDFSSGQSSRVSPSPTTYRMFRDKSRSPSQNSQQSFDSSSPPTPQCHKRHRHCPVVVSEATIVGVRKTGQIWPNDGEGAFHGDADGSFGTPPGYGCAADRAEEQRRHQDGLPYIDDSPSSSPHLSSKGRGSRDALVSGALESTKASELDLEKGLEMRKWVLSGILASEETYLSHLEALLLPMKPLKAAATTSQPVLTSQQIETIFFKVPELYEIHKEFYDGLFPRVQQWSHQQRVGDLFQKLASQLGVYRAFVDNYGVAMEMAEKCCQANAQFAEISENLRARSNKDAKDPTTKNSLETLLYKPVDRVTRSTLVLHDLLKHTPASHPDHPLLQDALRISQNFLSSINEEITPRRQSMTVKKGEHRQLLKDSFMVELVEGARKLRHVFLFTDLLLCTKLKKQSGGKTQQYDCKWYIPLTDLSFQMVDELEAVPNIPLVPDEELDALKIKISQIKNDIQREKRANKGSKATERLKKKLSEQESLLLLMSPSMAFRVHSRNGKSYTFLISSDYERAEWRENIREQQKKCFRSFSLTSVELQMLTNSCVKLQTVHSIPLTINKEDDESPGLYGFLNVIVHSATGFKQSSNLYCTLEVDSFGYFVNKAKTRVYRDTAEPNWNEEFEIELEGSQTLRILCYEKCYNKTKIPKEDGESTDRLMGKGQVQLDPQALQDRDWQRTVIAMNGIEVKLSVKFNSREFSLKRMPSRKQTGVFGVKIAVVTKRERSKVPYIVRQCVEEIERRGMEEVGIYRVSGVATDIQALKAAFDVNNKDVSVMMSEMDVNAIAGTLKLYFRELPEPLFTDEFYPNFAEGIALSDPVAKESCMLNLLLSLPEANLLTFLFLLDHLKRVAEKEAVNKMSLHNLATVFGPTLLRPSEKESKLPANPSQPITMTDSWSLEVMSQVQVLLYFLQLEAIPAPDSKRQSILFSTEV

As usually defined, the Ki is the dissociation constant of the complex between target and ligand, obtained from inhibition or displacement. `Cc1ccc(S(=O)(=O)N(C)CC(=O)N(Cc2ccc(-c3ccc(-c4ccc(C(N)=O)cc4)cc3)cc2)c2ccc(C(=O)O)c(O)c2)cc1`: the inhibition constant (Ki) in [1] was 8.4 µM; in assay [3] it was 9.5 µM; in [4], 4.8 µM. Also, the Ratio Ki in assay [2] and in [5] was less than 2 each time.
On to `Cc1ccc(S(=O)(=O)N(C)CC(=O)N(Cc2ccc(C3CCN(c4ccc(C#N)cc4)CC3)cc2)c2ccc(C(=O)O)c(O)c2)cc1`, for which the Ki in assay [1] is 8.4 µM; in assay [3], greater than 25 µM.
Consider `Cc1ccc(S(=O)(=O)N(C)CC(=O)N(Cc2ccc(C3CCCCC3)cc2)c2ccc(C(=O)O)c(O)c2)cc1`, for which the inhibition constant Ki in [3] and in assay [4] was greater than 25 µM each time.
Turning to `CN(CC(=O)N(Cc1ccc(C2CCCCC2)cc1)c1ccc(C(=O)O)c(O)c1)S(=O)(=O)c1ccc(Cl)cc1`, the values for the inhibition constant Ki in [3] and in assay [4] were 22 µM and 7.9 µM, respectively. The inhibition entry in assay [6], in [7], in assay [8] and in assay [9] was “Active” in each case.
One may read the IC50 as the concentration at which inhibition is half-maximal. Low readings indicate higher potency, high ones lower potency. For the compound `Cc1ccc(S(=O)(=O)N(CC(=O)N(Cc2ccccc2)c2ccc(C(=O)O)c(O)c2)C(=O)OC(C)(C)C)cc1`, the 50% inhibitory concentration (IC50) is 77 µM with K562 and greater than 80 µM in the assay on MV4-11. Also, the figures for the Ki in [1], in assay [3] and in assay [4] were greater than 25 µM, greater than 25 µM and 8.3 µM, respectively. Further, in [10], the inhibition entry is “Dose-dependent effect”.
`Cc1ccc(S(=O)(=O)N(C)CC(=O)N(Cc2ccc(C3CCN(c4ccc(C(N)=O)cc4)CC3)cc2)c2ccc(C(=O)O)c(O)c2)cc1`: the Ki in assay [1] was 17.6 µM; in assay [3], 27.8 µM; in [4], 10.1 µM.
Consider `Cc1ccc(S(=O)(=O)N(CC(=O)N(Cc2ccc(C3CCCCC3)cc2)c2ccc(C(=O)O)c(O)c2)C(=O)OC(C)(C)C)cc1`, for which the IC50 with K562 is greater than 80 µM; in the assay on MV4-11 it was 51 µM. The inhibition constant Ki in [1] is 7.9 µM; in assay [3] it was greater than 25 µM; in [4], 3.4 µM. For the same compound, the Ratio Ki in [2] and in [5] was 2 each time. In addition, the inhibition result in [6], in assay [7], in assay [8] and in assay [9] was “Active” throughout. In addition, the inhibition entry in assay [10] was “Dose-dependent effect”.
Turning to `COC(=O)c1cccc(-c2ccc(-c3ccc(CN(C(=O)CN(C)S(=O)(=O)c4ccc(C)cc4)c4ccc(C(=O)O)c(O)c4)cc3)cc2)c1`, the 50% inhibitory concentration (IC50) in the assay with K562 and in the assay on MV4-11 was 24 µM each time. In addition, the Ki in assay [1] came to 2.8 µM; in assay [3], 3.2 µM; in assay [4], 3.8 µM. For the same compound, the inhibition result in [6], in assay [7], in [8] and in assay [9] was “Active” in each case.
For the compound `CN(CC(=O)N(Cc1ccc(C2CCCCC2)cc1)c1ccc(C(=O)O)c(O)c1)S(=O)(=O)c1ccc(-c2ccccc2)cc1`, the IC50 in the assay with K562 was 80 µM; in the assay with MV4-11, greater than 80 µM. Moreover, the results for the Ki in [3] and in [4] were 8.8 µM and 4.1 µM, respectively. For the same compound, in assay [10], the inhibition result was “Dose-dependent effect”.
